Results pooled from the literature.
Protocols differ between the studies behind these lines.
Target: Serine/threonine-protein kinase MARK2 (MARK2, Homo sapiens, UniProt Q7KZI7)

Structure (SMILES) | test | setting | measurement | result
NS(=O)(=O)c1ccc(CNc2nc(Nc3cccc(CN4CCOCC4)c3)ncc2C2CC2)cc1 | enzyme activity, inhibitor, radiometric | 1 µM | remaining activity | 98%
O=C1NC(=O)c2cc(Nc3ccc(F)cc3)c(Nc3ccc(F)cc3)cc21 | cell-free assay | 0.5 µM | remaining signal | 98.2%
COc1cc2ncnc(Nc3ccc(Oc4ccccc4)c(C)c3C)c2cc1OC | enzyme activity, inhibitor | 1 µM | inhibition | 6%
CN(C)C1CCN(CC#Cc2nn(C3CCCC3)c3nc(NCc4ccccc4)ncc23)C1 (stereo not drawn) | enzyme activity, inhibitor, FRET | 0.1 µM | inhibition | 4%
CNC(=O)c1cc(Oc2ccc(NC(=O)Nc3ccc(Cl)c(C(F)(F)F)c3)cc2)ccn1 | enzyme activity, inhibitor | 10 µM | inhibition | 26%
CC/C(=N\NC(=O)NCc1cccc(O)c1)c1ccc(O)c(C)c1O | enzyme activity, inhibitor | 0.1 µM | inhibition | -5.8%
FC(F)c1nc2ccccc2n1-c1nc(N2CCOCC2)nc(N2CCOCC2)n1 | enzyme activity, inhibitor | 10 µM | remaining activity | 87%
COc1ccc2c(c1)O[C@@H](c1ccc(OC)c(OC)c1)C[C@H]2NC(=O)C1(c2ccc3c(c2)OC(F)(F)O3)CC1 | cell-free assay, competition with immobilised ligand | 1 µM | remaining binding | 92%
c1cc(CN2CCOCC2)cc(Nc2nccc(NCCc3cnc[nH]3)n2)c1 | enzyme activity, inhibitor, radiometric | 1 µM | remaining activity | 93%
O=C(Nc1cccnn1)N1CC(C/C=C/c2cncc(Oc3ccc(C(F)(F)F)cn3)n2)C1 | cell-free assay, competition with immobilised ligand | 1 µM | remaining binding | 80%
FC(F)(F)Oc1cccc(-c2cnc3ccc(-c4ccncc4)nn23)c1 | enzyme activity, inhibitor, radiometric | 1 µM | activity vs control | 106%
CS(=O)(=O)N1CCCC(NC(=O)[C@H](CCC2CCCCC2)NC(=O)c2ccc(CNC(=O)c3cnc4ccccn34)cc2)C1 (stereo partly drawn) | cell-free assay, competition with immobilised ligand | 0.1 µM | remaining binding | 100%
O=C(NCCCNc1nc(Nc2cccc(NC(=O)N3CCCC3)c2)ncc1Br)C1CCC1 | enzyme activity, inhibitor, radiometric | 1 µM | remaining activity | 2%
COc1cc(/C=C/C(=O)CC(=O)/C=C/c2ccc(O)c(OC)c2)ccc1O | enzyme activity, inhibitor | 1 µM | activity vs control | 78%
Cc1nn(CC(F)(F)F)cc1Nc1ncc(C2CC2)c(NCc2ccc(S(N)(=O)=O)cc2)n1 | enzyme activity, inhibitor, radiometric | 1 µM | remaining activity | 100%
CN1CCN(c2cnc3c(C4CCN(C(=O)c5ccc(OC(F)(F)F)cc5N)CC4)ncnc3c2)CC1 | cell-free assay, competition with immobilised ligand | 1 µM | remaining binding | 100%
Cc1nn(CC(F)(F)F)cc1Nc1ncc(C2CC2)c(NCCCNC(=O)C2CCC2)n1 | enzyme activity, inhibitor, radiometric | 1 µM | remaining activity | 93%
Cc1noc([C@H]2C[C@@H](c3ccc(C(F)(F)F)cc3)CN(C(=O)N3CCS(=O)(=O)C3)C2)n1 | cell-free assay, competition with immobilised ligand | 1 µM | remaining binding | 100%
